Substitutions are numbered along the chain they refer to.
How the values were obtained:
Type in all cases: biochemical
[1] = test system: sDTE (Sinorhizobium sp. D-tagatose 3-epimerase); assay: Michaelis-Menten non-linear regression; settings: optimum pH 8.0 (Tris-HCl) and 50 °C; Mn2+
Outline: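 Enzyme expressed from pET28a(+) in E. coli BL21(DE3) (0.5 mM IPTG, 16 °C, 20 h), purified on Ni-NTA then Resource Q. Standard assay: 20 mM Tris–HCl pH 8.0, 1 μM Mn2+, 0.5 μM enzyme, 50 °C, 10 min; stopped by boiling 5 min; sugars by HPLC-ELSD. Kinetics used four ketose substrates, with Michaelis–Menten non-linear fit; three repeats, mean ± S.D.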

[2] = biological target: T1, sDTE (Sinorhizobium sp. D-tagatose 3-epimerase) (Sinorhizobium sp., UniProt Z9YNK1L8X5, R65G); assay: D-sorbose formation by HPLC, relative activity; settings: […] g/L D-tagatose, […] Mn2+, […] enzyme, pH […] °C, […] min
T1 sequence (Z9YNK1L8X5 1-293 R65G): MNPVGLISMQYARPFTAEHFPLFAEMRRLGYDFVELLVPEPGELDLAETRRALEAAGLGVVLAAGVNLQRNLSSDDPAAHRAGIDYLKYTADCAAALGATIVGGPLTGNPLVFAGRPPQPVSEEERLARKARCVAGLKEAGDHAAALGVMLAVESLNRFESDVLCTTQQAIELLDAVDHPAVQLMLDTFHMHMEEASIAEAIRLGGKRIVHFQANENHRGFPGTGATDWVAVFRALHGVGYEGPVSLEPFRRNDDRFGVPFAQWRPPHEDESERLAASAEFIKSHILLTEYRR

[3] = biological target: T2, sDTE (Sinorhizobium sp. D-tagatose 3-epimerase) (Sinorhizobium sp., UniProt Z9YNK1L8X5, M9A); assay: D-sorbose formation by HPLC, relative activity; settings: […] g/L D-tagatose, […] Mn2+, […] enzyme, pH […] °C, […] min
T2 sequence (Z9YNK1L8X5 1-293 M9A): T1 sequence (Z9YNK1L8X5 1-293 R65G) with M9A, G65R

Km [1] [mM] | SMILES | D-sorbose formation by HPLC, relative activity [2] | D-sorbose formation by HPLC, relative activity [3]
39.8 ± 1.7 | O=C(CO)[C@H](O)[C@H](O)[C@H](O)CO [D-Allulose] | – | –
54.7 ± 1.3 | OCC1(O)OC[C@@H](O)[C@@H](O)[C@@H]1O (stereo partly drawn) [D-Fructose] | – | –
83 ± 4.3 | OCC1(O)OC[C@@H](O)[C@H](O)[C@H]1O (stereo partly drawn) [D-Sorbose] | – | –

SMILES | Km [1] [mM] | D-sorbose formation by HPLC, relative activity [2] | D-sorbose formation by HPLC, relative activity [3]
OCC1(O)OC[C@@H](O)[C@H](O)[C@@H]1O (stereo partly drawn) [D-Tagatose] | 26 ± 1.2 | the mutation of R65G and M9A abolished the catalytic activity toward D-tagatose | the mutation of R65G and M9A abolished the catalytic activity toward D-tagatose

— paper PMC9059984 (RSC Advances, 2019)
